Experimental data taken from ChEMBL document CHEMBL4325885, “Design, synthesis, and biological evaluation of novel phenol ether derivatives as non-covalent proteasome inhibitors” (Eur J Med Chem, 2019).
pIC50: −log10 of the molar value.

Columns and labels:
[1] = molecular target: T1, Proteasome Macropain subunit MB1 (Homo sapiens, UniProt P28074); assay: Inhibition of human chymotrypsin-like activity of 20S constitutive proteasome using Suc-LLVY-AMC as substrate preincubated for 15 mins followed by substrate addition by fluorescence assay
T1 sequence (P28074 whole entry): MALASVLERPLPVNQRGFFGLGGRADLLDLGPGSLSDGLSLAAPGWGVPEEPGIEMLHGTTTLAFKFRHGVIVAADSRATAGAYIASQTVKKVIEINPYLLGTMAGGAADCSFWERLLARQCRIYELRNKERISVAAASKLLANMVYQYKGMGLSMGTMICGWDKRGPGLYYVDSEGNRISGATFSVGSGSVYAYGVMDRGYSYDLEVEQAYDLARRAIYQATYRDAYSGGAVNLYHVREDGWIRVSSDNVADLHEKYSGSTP

[2] = molecular target: T2, Proteasome Macropain subunit MB1 (Homo sapiens) (UniProt P28074); assay: Inhibition of human chymotrypsin-like activity of 20S constitutive proteasome at 10 uM using Suc-LLVY-AMC as substrate preincubated for 15 mins followed by substrate addition by fluorescence assay relative to control
T2 sequence (whole entry): T1 sequence (P28074 whole entry)

[3] = Stability in human liver microsomes assessed as drug degradation at 1 uM measured within 30 mins in presence of NADPH by LC-MS/MS analysis; format: ADME, Microsome; conditions: read-out: Drug degradation
In short: (§1)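 Pooled human liver microsomes at 1.0 mg/mL protein in 0.1 M phosphate buffer saline pH 7.4 with 1 mM NADPH, preincubated 5 min at 37 °C. Reaction started by adding test compound at 1 μM, then incubated 0, 10, 20 or 30 min. Compound disappearance monitored.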

[4] = molecular target: T3, Proteasome subunit beta type-8 (Homo sapiens, UniProt P28062); assay: Inhibition of 20S immunoproteasome LMP7 (unknown origin) using Ac-ANW-AMC as substrate preincubated for 15 mins followed by substrate addition by fluorescence assay
T3 sequence (P28062 whole entry): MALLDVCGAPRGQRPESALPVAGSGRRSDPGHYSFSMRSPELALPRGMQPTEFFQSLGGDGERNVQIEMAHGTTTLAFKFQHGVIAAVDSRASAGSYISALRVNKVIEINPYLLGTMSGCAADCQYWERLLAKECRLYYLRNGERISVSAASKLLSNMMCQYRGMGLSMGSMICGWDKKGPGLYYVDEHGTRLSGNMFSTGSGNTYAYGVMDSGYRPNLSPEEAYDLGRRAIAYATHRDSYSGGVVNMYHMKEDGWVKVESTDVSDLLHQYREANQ

HepG2 = assay: Antiproliferative activity against human HepG2 cells after 72 hrs by MTT assay; format: functional, cell-based; conditions: HepG2, 72 h
In short: (§2)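 Cells kept at 37 °C, 5% CO2; HGC27 in RPMI-1640 and HepG2 in IMDM, each with 10% FBS and penicillin/streptomycin. Seeded at 1×10⁵ cells/well, then exposed to graded compound concentrations or 0.2% DMSO for 72 h. MTT (5 mg/mL) added for 4 h, formazan dissolved in DMSO, absorbance read at 570 nm. Inhibition = (A_control − A_sample)/A_control; IC50 from variable-slope sigmoidal fit.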

HGC-27 = assay: Antiproliferative activity against human HGC27 cells after 72 hrs by MTT assay; format: functional, cell-based; conditions: HGC-27, 72 h; in short: as §2
RPMI-8226 = assay: Antiproliferative activity against human RPMI8226 cells after 72 hrs by MTS/PMS assay; format: functional, cell-based; conditions: RPMI-8226, 72 h
In short: (§3)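 Cells kept at 37 °C, 5% CO2; RPMI 8226 and MM.1S in RPMI-1640, MV-4-11 in IMDM, each with 10% FBS and penicillin/streptomycin. Seeding per well: RPMI 8226 5×10³, MM.1S 3×10⁴, MV-4-11 8×10³. Graded compound concentrations or 0.2% DMSO for 72 h. MTS/PMS added for 2-4 h at 37 °C, OD read at 490 nm minus 690 nm background. IC50 from variable-slope sigmoidal fit.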

MM1.S = assay: Antiproliferative activity against human MM1S cells after 72 hrs by MTS/PMS assay; format: functional, cell-based; in short: as §3
MV4-11 = assay: Antiproliferative activity against human MV4-11 cells after 72 hrs by MTS/PMS assay; format: functional, cell-based; conditions: MV4-11, 72 h; in short: as §3
[5] = Stability in human liver microsomes at 1 uM measured after 30 mins in presence of NADPH by LC-MS/MS analysis; format: ADME, Microsome; conditions: 0.5 h; in short: as §1

pIC50 [1]	Structure (SMILES)	also measured
6.32	Cc1ccc(OCC(=O)N(CC(=O)Nc2ccnnc2)C(C)C)cc1	
6.39	CC(C)N(CC(=O)Nc1ccnnc1)C(=O)COc1ccc(Br)cc1	
5.92	CCCc1ccc(OCC(=O)N(CC(=O)Nc2ccc(F)cc2)C(C)C)cc1	
5.23	CCCc1ccc(OCC(=O)N(CC(=O)Nc2ccc3ccccc3c2)C(C)C)cc1	
7.05	CCCc1ccc(OCC(=O)N(CC(=O)Nc2ccnnc2)C(C)C)cc1	
6.04	CCCc1ccc(OCC(=O)N(CC(=O)Nc2ccc(C(F)(F)F)cc2)C(C)C)cc1	
	CCCc1ccc(OCC(=O)N(CCNC(=O)NCc2cccnc2)C(C)C)cc1	inhibition [2]: 38.7%
	CCCc1ccc(OCC(=O)N(CCC(=O)Nc2cccnc2)C(C)C)cc1	inhibition [2]: 15.5%
6.02	CC(C)N(CC(=O)Nc1ccnnc1)C(=O)COc1ccc(C(F)(F)F)cc1	
	CCCc1ccc(OCC(=O)N(CCNC(=O)c2cccnc2)C(C)C)cc1	inhibition [2]: 30.8%
7.04	CCCc1ccc(OCC(=O)N(Cc2nc(-c3cccnc3)no2)C(C)C)cc1	inhibition [2]: 80.2%; metabolised at 0.5 h, 1 µM [3]: > 50%; pIC50 [4]: < 5.00; pIC50 (HepG2): 5.53; pIC50 (HGC-27): 5.47; pIC50 (RPMI-8226): < 4.70; pIC50 (MM1.S): < 4.70; pIC50 (MV4-11): < 4.70
7.31	CCCCc1ccc(OCC(=O)N(CC(=O)Nc2ccnnc2)C(C)C)cc1	Stability [5]: Stable; pIC50 [4]: < 5.00; pIC50 (HepG2): 5.41; pIC50 (HGC-27): 5.34; pIC50 (RPMI-8226): < 4.70; pIC50 (MM1.S): < 4.70; pIC50 (MV4-11): < 4.70
6.08	CCCc1ccc(OCC(=O)N(CC(=O)Nc2ccccn2)C(C)C)cc1	
	CCCc1ccc(OCC(=O)N(CCC(=O)NCc2cccnc2)C(C)C)cc1	inhibition [2]: 12.7%
6.02	CCCc1ccc(OCC(=O)N(CC(=O)Nc2ccc(OC)cc2)C(C)C)cc1	
6.44	CCCc1ccc(OCC(=O)N(CC(=O)Nc2ccc(C#N)cc2)C(C)C)cc1	
	CCCc1ccc(OCC(=O)N(CC(=O)NCc2cccnc2)C(C)C)cc1	inhibition [2]: 1.16%
	CCCc1ccc(OCC(=O)N(CCNC(=O)Nc2cccnc2)C(C)C)cc1	inhibition [2]: 13.8%

pIC50 [1]	Structure (SMILES)	also measured
5.41	CCCc1ccc(OCC(=O)N(CC(=O)Nc2nncs2)C(C)C)cc1	
6.59	CCOc1ccc(OCC(=O)N(CC(=O)Nc2ccnnc2)C(C)C)cc1	
5.81	COC(=O)Cc1ccc(OCC(=O)N(CC(=O)Nc2ccnnc2)C(C)C)cc1	
5.95	CCCc1ccc(OCC(=O)N(CC(=O)Nc2nc3ccc(OC)cc3s2)C(C)C)cc1	
5.70	CCCc1ccc(OCC(=O)N(CC(=O)Nc2ccon2)C(C)C)cc1	
6.61	CCc1ccc(OCC(=O)N(CC(=O)Nc2ccnnc2)C(C)C)cc1	
6.24	COc1ccc(OCC(=O)N(CC(=O)Nc2ccnnc2)C(C)C)cc1	
6.93	CC(C)Cc1ccc(OCC(=O)N(CC(=O)Nc2ccnnc2)C(C)C)cc1	
6.40	CCCc1ccc(OCC(=O)N(CC(=O)Nc2cnccn2)C(C)C)cc1	
6.64	CCCc1ccc(OCC(=O)N(CC(=O)Nc2ccc(S(C)(=O)=O)cc2)C(C)C)cc1	pIC50 [4]: < 5.00; pIC50 (HepG2): 5.54; pIC50 (HGC-27): 5.61; pIC50 (RPMI-8226): < 4.70; pIC50 (MM1.S): < 4.70; pIC50 (MV4-11): < 4.70
6.55	CCCc1ccc(OCC(=O)N(CC(=O)Nc2cncnc2)C(C)C)cc1	
5.77	CCCc1ccc(OCC(=O)N(CC(=O)Nc2cccnc2)C(C)C)cc1	inhibition [2]: 58.2%; Stability [5]: Stable
5.33	CCCc1ccc(OCC(=O)N(CC(=O)Nc2ccc(OC)c(OC)c2)C(C)C)cc1	
5.70	CCCc1ccc(OCC(=O)N(CC(=O)Nc2cccc(OC)c2)C(C)C)cc1	
6.01	CC(C)N(CC(=O)Nc1ccnnc1)C(=O)COc1ccc(CCO)cc1	
7.00	CCCc1ccc(OCC(=O)N(CC(=O)Nc2ccncc2)C(C)C)cc1	
7.19	CCCCCc1ccc(OCC(=O)N(CC(=O)Nc2ccnnc2)C(C)C)cc1	
< 5.00	CCCc1ccc(OCC(=O)N(CC(=O)Nc2ccccc2OC)C(C)C)cc1	
